# In ChEMBL document CHEMBL1158847, “Litebamine N-homologues: preparation and anti-acetylcholinesterase activity” (J Nat Prod, 1998):
# Molecular target: Acetylcholinesterase (Electrophorus electricus, UniProt O42275)
# Test: Inhibition of electric eel AChE by colorimetric method
# Conditions: not given
# Outline: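 Ellman colorimetric assay. Enzyme 0.125 U preincubated 2 min at 37 °C with test samples and DTNB 0.3 mM in 0.1 M phosphate buffer, pH 8.0. Reaction started with 0.5 mM […]. Absorbance followed at 412 nm over time. IC50 taken from dose-response curves of at least four concentrations spanning 0-90% inhibition.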
# Sequence of Acetylcholinesterase (O42275 whole entry): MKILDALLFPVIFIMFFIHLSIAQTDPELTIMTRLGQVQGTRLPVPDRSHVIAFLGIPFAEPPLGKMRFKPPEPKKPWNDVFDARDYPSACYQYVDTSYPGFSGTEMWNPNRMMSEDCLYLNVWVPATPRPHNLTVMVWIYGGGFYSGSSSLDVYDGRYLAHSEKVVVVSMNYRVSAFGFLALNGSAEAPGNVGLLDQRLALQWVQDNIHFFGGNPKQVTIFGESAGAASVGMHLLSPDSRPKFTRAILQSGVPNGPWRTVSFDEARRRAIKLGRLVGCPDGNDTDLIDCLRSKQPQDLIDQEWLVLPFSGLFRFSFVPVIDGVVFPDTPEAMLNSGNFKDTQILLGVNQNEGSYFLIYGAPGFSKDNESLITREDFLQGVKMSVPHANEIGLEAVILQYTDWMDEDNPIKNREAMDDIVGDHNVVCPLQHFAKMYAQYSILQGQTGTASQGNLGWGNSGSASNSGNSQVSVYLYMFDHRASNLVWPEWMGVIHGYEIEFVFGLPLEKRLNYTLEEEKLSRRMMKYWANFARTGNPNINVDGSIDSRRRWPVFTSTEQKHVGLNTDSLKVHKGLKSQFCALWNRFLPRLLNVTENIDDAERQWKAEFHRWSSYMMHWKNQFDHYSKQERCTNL
row,Structure (SMILES),IC50 [µM]
1,CCCN1CCc2c(c(O)c(OC)c3c2ccc2cc(O)c(OC)cc23)C1,7.21
2,CCC[N+]1(C)CCc2c(c(O)c(OC)c3c2ccc2cc(O)c(OC)cc23)C1 (stereo not given),2.79
3,CCCNCCc1cc(O)c(OC)c2c1ccc1cc(O)c(OC)cc12,107
4,CCCCNCCc1cc(O)c(OC)c2c1ccc1cc(O)c(OC)cc12,111
5,COc1cc2c(ccc3c(CCNCC(C)C)cc(O)c(OC)c32)cc1O,62
6,COc1cc2c(ccc3c(CCNC(C)C)cc(O)c(OC)c32)cc1O,72
7,COc1cc2c(ccc3c4c(c(O)c(OC)c32)CN(Cc2ccccc2)CC4)cc1O,10.7
8,CCCCN1CCc2c(c(O)c(OC)c3c2ccc2cc(O)c(OC)cc23)C1,7.79
9,C=CCN1CCc2c(c(O)c(OC)c3c2ccc2cc(O)c(OC)cc23)C1,15.8
10,CCNCCc1cc(O)c(OC)c2c1ccc1cc(O)c(OC)cc12,27.2
11,COc1cc2c(ccc3c4c(c(O)c(OC)c32)CN(C(C)C)CC4)cc1O,6.8
12,COc1cc2c(ccc3c4c(c(O)c(OC)c32)CN(CC(C)C)CC4)cc1O,6.51
13,CCN1CCc2c(c(O)c(OC)c3c2ccc2cc(O)c(OC)cc23)C1,14.5
14,COc1cc2c(ccc3c4c(c(O)c(OC)c32)CN(C)CC4)cc1O [LITEBAMINE],22

# Test system: not listed separately
# Test: Antiplatelet activity against rabbit platelets assessed as inhibition of arachidonic acid-induced thromboxane B2 formation at 15 uM
# Type: functional
# Conditions: Oryctolagus cuniculus, Platelet
row,Structure (SMILES),inhibition at 15 µM [%]
1,COc1cc2c(ccc3c4c(c(O)c(OC)c32)CN(C)CC4)cc1O [LITEBAMINE],77
